According to ChEMBL document CHEMBL5230166, “Novel quinoline-piperazine hybrids: the design, synthesis and evaluation of antibacterial and antituberculosis properties” (RSC Med Chem, 2023):
Converted amounts (≈) assume the structure as drawn.

Columns and labels:
Staphylococcus aureus [1] = assay: Antibacterial activity against methicillin sensitive Staphylococcus aureus ATCC 29213 assessed as inhibition of bacterial growth incubated for 22 to 24 hrs; assay type: functional; conditions: time 22-24 hrs
Summary of the method: (§1)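 Broth MIC referenced to an earlier protocol. Inocula come from mid-log cultures sub-cultured on soybean casein digest agar, adjusted to McFarland (~10⁸ CFU/mL), then diluted to ~10⁵ CFU/mL. Compounds and controls are serially diluted from 64 to 0.03 µg/mL. Tested in triplicate, read after 22–24 h at 37 °C. MIC is the lowest concentration with no visible growth.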

Staphylococcus aureus [2] = assay: Antibacterial activity against methicillin resistant Staphylococcus aureus ATCC 33591 assessed as inhibition of bacterial growth incubated for 22 to 24 hrs; assay type: functional; conditions: time 22-24 hrs
Summary of the method: (§2)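 Broth microdilution MIC. Strains were subcultured on Soybean Casein Digest Agar, and inocula were taken from mid-log culture, adjusted to McFarland (~10⁸ CFU/mL), then diluted to ~10⁵ CFU/mL. Serial dilutions ran from 64 to 0.03 µg/mL. Plates were incubated 22–24 h at 37 °C, in triplicate. MIC was the lowest concentration with no visible growth.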

[3] = system: Staphylococcus epidermidis; assay: Antibacterial activity against clinical isolate methicillin resistant Staphylococcus epidermidis AB 735 assessed as inhibition of bacterial growth incubated for 22 to 24 hrs; assay type: functional; conditions: time 22-24 hrs
Enterococcus faecalis = assay: Antibacterial activity against vancomycin resistant Enterococcus faecalis ATCC 700802 assessed as inhibition of bacterial growth incubated for 22 to 24 hrs; assay type: functional; conditions: time 22-24 hrs; summary of the method: as §2
Enterococcus faecium = assay: Antibacterial activity against Enterococcus faecium ATCC 49624 assessed as inhibition of bacterial growth incubated for 22 to 24 hrs; assay type: functional; conditions: time 22-24 hrs; summary of the method: as §1
Escherichia coli = assay: Antibacterial activity against clinical isolate Escherichia coli AB 117 assessed as inhibition of bacterial growth incubated for 22 to 24 hrs; assay type: functional; conditions: time 22-24 hrs
Klebsiella pneumoniae = assay: Antibacterial activity against clinical isolate Klebsiella pneumoniae AB 356 assessed as inhibition of bacterial growth incubated for 22 to 24 hrs; assay type: functional; conditions: time 22-24 hrs
Pseudomonas aeruginosa = assay: Antibacterial activity against clinical isolate Pseudomonas aeruginosa AB 645 assessed as inhibition of bacterial growth incubated for 22 to 24 hrs; assay type: functional; conditions: time 22-24 hrs
Acinetobacter baumannii = assay: Antibacterial activity against clinical isolate Acinetobacter baumannii BAA 747 assessed as inhibition of bacterial growth incubated for 22 to 24 hrs; assay type: functional; conditions: time 22-24 hrs
Moraxella catarrhalis = assay: Antibacterial activity against Moraxella catarrhalis ATCC 25238 assessed as inhibition of bacterial growth incubated for 22 to 24 hrs; assay type: functional; conditions: time 22-24 hrs; summary of the method: as §1
[4] = system: Mycolicibacterium smegmatis; assay: Antibacterial activity against Mycobacterium smegmatis ATCC 607 assessed as inhibition of bacterial growth incubated for 2 days by CLSI protocol based broth microdilution method; assay type: functional; conditions: ATCC 607, 48 h, time 2 day
Summary of the method: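 CLSI broth microdilution in Middlebrook 7H9 with 10% ADC. Compounds are dissolved in DMSO at 4.0 mg/mL (stock) and serially diluted from 64 to 0.015 µg/mL. Inoculum is ~10⁵ CFU/mL, checked by plating on 7H11 agar. Rifampin and levofloxacin are positive controls; drug-free broth with DMSO is the negative control. Growth inhibition is read after 2 days at 37 °C as MIC.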

[5] = system: Mycobacterium tuberculosis; assay: Antibacterial activity against Mycobacterium tuberculosis H37Rv ATCC 25618 assessed as inhibition of bacterial growth incubated for 2 days by CLSI protocol based broth microdilution method; assay type: functional; conditions: H37Rv ATCC 25618, 48 h, time 2 day
HEK293 [6] = assay: Cytotoxicity against HEK293 cells assessed as inhibition of cell growth upto 64 ug/ml; assay type: toxicity, cell-based; conditions: human, dose < 64 µg/ml
HepG2 [7] = assay: Cytotoxicity against human HepG2 cells assessed as inhibition of cell growth upto 32 ug/ml; assay type: toxicity, cell-based; conditions: dose < 32 µg/ml
Summary of the method: (§3)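 MTT proliferation assay on HEK293 (normal embryonic kidney) or HepG2 (liver cancer) cells. Cells are seeded at 10000 cells/well and adhered at 37 °C, 5% CO₂. Compounds are tested at 64 to 1 µg/mL (143 to 4.6 µM) in triplicate, with a DMSO vehicle control. Incubation is 48 h, followed by MTT (1 mg/mL) for 3 h at 37 °C.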

A549 [8] = assay: Cytotoxicity against human A549 cells assessed as inhibition of cell growth upto 32 ug/ml; assay type: toxicity, cell-based; conditions: dose < 32 µg/ml
Summary of the method: (§4)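 MTT proliferation assay. A549 cells are seeded at 10000 cells/well and allowed to adhere at 37 °C, 5% CO₂. Compounds are added at 64 to 1 µg/mL (143 to 4.6 µM) in triplicate, with a DMSO vehicle control. Incubation is 24 h, then MTT (1 mg/mL) is added for 3 h at 37 °C.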

[9] = Cytotoxicity against human HepG2 cells assessed as inhibition of cell growth at 64 ug/ml relative to control; assay type: toxicity, cell-based; conditions: at 64 µg/mL, read-out: Activity; summary of the method: as §3
[10] = Cytotoxicity against human A549 cells assessed as inhibition of cell growth at 64 ug/ml relative to control; assay type: toxicity, cell-based; conditions: at 64 µg/mL, read-out: Activity; summary of the method: as §4
HEK293 [11] = assay: Cytotoxicity against HEK293 cells assessed as cell viability at 143 uM relative to control; conditions: human, hek293, 143 µM
A549 [12] = assay: Cytotoxicity against human A549 cells assessed as cell viability at 143 uM relative to control; conditions: a549, 143 µM
HepG2 [13] = assay: Cytotoxicity against human HepG2 cells assessed as cell viability at 143 uM relative to control; conditions: hepg2, 143 µM

In the case of COc1cc(CN2CCN(C(=O)c3cccc(Cl)c3)CC2)nc2ccc(F)cc12, the MIC (Staphylococcus aureus [1]) is reported as greater than 64 µg/mL, the MIC (Staphylococcus aureus [2]) is reported as greater than 64 µg/mL and the MIC [3] is reported as greater than 64 µg/mL. It also gave an MIC (Enterococcus faecalis) greater than 64 µg/mL, an MIC (Enterococcus faecium) greater than 64 µg/mL and an MIC (Escherichia coli) greater than 64 µg/mL. It also gave an MIC (Klebsiella pneumoniae) greater than 64 µg/mL, an MIC (Pseudomonas aeruginosa) greater than 64 µg/mL and an MIC (Acinetobacter baumannii) greater than 64 µg/mL. For the same molecule, the MIC (Moraxella catarrhalis) was 64 µg/mL (≈ 155 µM), the MIC [4] was greater than 64 µg/mL and the MIC [5] was greater than 64 µg/mL.
With COc1cc(CN2CCN(C(=O)c3cccc(F)c3)CC2)nc2ccc(F)cc12 the MIC (Staphylococcus aureus [1]) was greater than 64 µg/mL, the MIC (Staphylococcus aureus [2]) was greater than 64 µg/mL and the MIC [3] was greater than 64 µg/mL. The MIC (Enterococcus faecalis) was greater than 64 µg/mL, the MIC (Enterococcus faecium) was greater than 64 µg/mL and the MIC (Escherichia coli) was greater than 64 µg/mL. The MIC (Klebsiella pneumoniae) was greater than 64 µg/mL, the MIC (Pseudomonas aeruginosa) was greater than 64 µg/mL and the MIC (Acinetobacter baumannii) was greater than 64 µg/mL. The MIC (Moraxella catarrhalis) was greater than 64 µg/mL, the MIC [4] was greater than 64 µg/mL and the MIC [5] was greater than 64 µg/mL.
COc1ccc(C(=O)N2CCN(Cc3cc(OC)c4cc(F)ccc4n3)CC2)cc1 showed an MIC (Staphylococcus aureus [1]) greater than 64 µg/mL, an MIC (Staphylococcus aureus [2]) greater than 64 µg/mL and an MIC [3] greater than 64 µg/mL. It also gave an MIC (Enterococcus faecalis) greater than 64 µg/mL, an MIC (Enterococcus faecium) greater than 64 µg/mL and an MIC (Escherichia coli) greater than 64 µg/mL. For the same molecule, the MIC (Klebsiella pneumoniae) was greater than 64 µg/mL, the MIC (Pseudomonas aeruginosa) was greater than 64 µg/mL and the MIC (Acinetobacter baumannii) was greater than 64 µg/mL. For the same molecule, the MIC (Moraxella catarrhalis) was greater than 64 µg/mL, the MIC [4] was greater than 64 µg/mL and the MIC [5] was greater than 64 µg/mL.
For COc1cc(CN2CCN(C(=O)c3ccccc3F)CC2)nc2ccc(F)cc12, the MIC (Staphylococcus aureus [1]) was greater than 64 µg/mL, the MIC (Staphylococcus aureus [2]) was greater than 64 µg/mL and the MIC [3] was greater than 64 µg/mL. The MIC (Enterococcus faecalis) was greater than 64 µg/mL, the MIC (Enterococcus faecium) was greater than 64 µg/mL and the MIC (Escherichia coli) was greater than 64 µg/mL. It also gave an MIC (Klebsiella pneumoniae) greater than 64 µg/mL, an MIC (Pseudomonas aeruginosa) greater than 64 µg/mL and an MIC (Acinetobacter baumannii) greater than 64 µg/mL. For the same molecule, the MIC (Moraxella catarrhalis) was greater than 64 µg/mL, the MIC [4] was greater than 64 µg/mL and the MIC [5] was greater than 64 µg/mL.
COc1cc(CN2CCN(S(=O)(=O)c3ccccc3F)CC2)nc2ccc(F)cc12 gave an MIC (Staphylococcus aureus [1]) of 0.5 µg/mL (≈ 1.15 µM), an MIC (Staphylococcus aureus [2]) of 0.06 µg/mL (≈ 0.138 µM) and an MIC [3] of 16 µg/mL (≈ 36.9 µM). The MIC (Enterococcus faecalis) was 2 µg/mL (≈ 4.61 µM), the MIC (Enterococcus faecium) was 0.5 µg/mL (≈ 1.15 µM) and the MIC (Escherichia coli) was 16 µg/mL (≈ 36.9 µM). The MIC (Klebsiella pneumoniae) was greater than 64 µg/mL, the MIC (Pseudomonas aeruginosa) was greater than 64 µg/mL and the MIC (Acinetobacter baumannii) was greater than 64 µg/mL. For the same molecule, the MIC (Moraxella catarrhalis) was 0.03 µg/mL (≈ 0.0692 µM), the MIC [4] was 0.5 µg/mL (≈ 1.15 µM) and the MIC [5] was 1 µg/mL (≈ 2.31 µM). For the same molecule, the Activity (HEK293 [6]) was “Non-Toxic”, the Activity (HepG2 [7]) was “Non-Toxic” and the Activity (A549 [8]) was “Non-Toxic”. The inhibition at 64 ug/ml [9] was less than 12%, the inhibition at 64 ug/ml [10] was less than 12% and the viability (HEK293 [11]) was 99.5%. For the same molecule, the viability (A549 [12]) was 88.6% and the viability (HepG2 [13]) was 91.8%.
COc1cc(CN2CCN(C(=O)c3ccccc3C)CC2)nc2ccc(F)cc12 gave an MIC (Staphylococcus aureus [1]) greater than 64 µg/mL, an MIC (Staphylococcus aureus [2]) greater than 64 µg/mL and an MIC [3] greater than 64 µg/mL. It also gave an MIC (Enterococcus faecalis) greater than 64 µg/mL, an MIC (Enterococcus faecium) greater than 64 µg/mL and an MIC (Escherichia coli) greater than 64 µg/mL. For the same molecule, the MIC (Klebsiella pneumoniae) was greater than 64 µg/mL, the MIC (Pseudomonas aeruginosa) was greater than 64 µg/mL and the MIC (Acinetobacter baumannii) was greater than 64 µg/mL. It also gave an MIC (Moraxella catarrhalis) greater than 64 µg/mL, an MIC [4] greater than 64 µg/mL and an MIC [5] greater than 64 µg/mL.
COc1ccc2nc(CN3CCN(S(=O)(=O)c4ccccc4F)CC3)cc(OC)c2c1 gave an MIC (Staphylococcus aureus [1]) of 0.03 µg/mL (≈ 0.0673 µM), an MIC (Staphylococcus aureus [2]) of 8 µg/mL (≈ 18 µM) and an MIC [3] of 32 µg/mL (≈ 71.8 µM). The MIC (Enterococcus faecalis) was 1 µg/mL (≈ 2.24 µM), the MIC (Enterococcus faecium) was 2 µg/mL (≈ 4.49 µM) and the MIC (Escherichia coli) was 8 µg/mL (≈ 18 µM). The MIC (Klebsiella pneumoniae) was greater than 64 µg/mL, the MIC (Pseudomonas aeruginosa) was greater than 64 µg/mL and the MIC (Acinetobacter baumannii) was greater than 64 µg/mL. It also gave an MIC (Moraxella catarrhalis) of 0.06 µg/mL (≈ 0.135 µM), an MIC [4] of 0.031 µg/mL (≈ 0.0696 µM) and an MIC [5] of 0.063 µg/mL (≈ 0.141 µM). The Activity (HEK293 [6]) was “Non-Toxic”, the Activity (HepG2 [7]) was “Non-Toxic” and the Activity (A549 [8]) was “Non-Toxic”. It also gave an inhibition at 64 ug/ml [9] of less than 12%, an inhibition at 64 ug/ml [10] of less than 12% and a viability (HEK293 [11]) of 100.8%. For the same molecule, the viability (A549 [12]) was 91.1% and the viability (HepG2 [13]) was 97.7%.
